High-throughput results as filed in PubChem.
HMGR II inh: inhibitors of E. faecalis class II HMGR, primary screen, biochemical, Enterococcus faecalis; inhibition, % at 10 µM; 190,000 tested, 0.41% active; HMG-CoA reductase (Enterococcus faecalis, mvaE); purified E. faecalis HMGR, NADPH absorbance 340 nm kinetic;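 active = inhibition above a set limit, the median over all tested compounds plus 3 SD, cut at about 9.5% in these data; inconclusive = no clear call, values can overlap the other calls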;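 also: enzyme runs in reverse so mevalonate oxidation gives rising NADPH absorbance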
RanGTP-Imp inh: inhibitors of RanGTP-importin-beta interaction, primary screen, biochemical, FRET, CFP-Ran, YFP-importin-beta, homogeneous | cell-free CFP-Ran/YFP-importin-beta FRET ratio | 300,000 tested, 1.1% active | AID 2216, 2009 | inhibition, % (no concentration beside the values);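 active = more than half of the replicate wells show a fall in the fluorescence ratio signal beyond about 16%, limit read from the data, passing the limit was not always enough; inconclusive = exactly half of the replicate wells pass the set limit; inactive = fewer than half of replicates pass the limit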
Wee1 degr inh: Wee1 degradation inhibitors, primary screen, cell-based, HeLa, Wee1K328M-luciferase, luminescence. Wee1-like protein kinase (Homo sapiens), P30291. reporter increase, % at 5 µM. HeLa Luc-Wee1K328M stability; 100% = proteasome inhibitor MG132 effect. 220,000 tested, 1.2% active. AID 1321, 2008;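 active = activation above the mean of all tested compounds plus 3 SD, set per screening run, cut at about 8.8% in these data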;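 also: cells exposed to compound for 20 h before luminescence read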
Runt-SMMHC FRET: inhibitors of RUNX1 Runt–CBFb-SMMHC binding, primary screen, biochemical, FRET, Cerulean-Runt, Venus-CBFb-SMMHC, uHTS | Cerulean-Runt/Venus-CBFb-SMMHC FRET ratio 530/480, 1 h | Runt-related transcription factor 1 (Homo sapiens) + Core-binding factor subunit beta … | inhibition, % at 20 µM | 220,000 tested, 0.74% active;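 active = mean inhibition across duplicate retests at 20 µM reaching about 50%, limit read from the data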;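 also: inhibitors lower the FRET ratio by blocking Runt binding to CBFb-SMMHC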
Target sequence (Q01196 whole entry, looked up): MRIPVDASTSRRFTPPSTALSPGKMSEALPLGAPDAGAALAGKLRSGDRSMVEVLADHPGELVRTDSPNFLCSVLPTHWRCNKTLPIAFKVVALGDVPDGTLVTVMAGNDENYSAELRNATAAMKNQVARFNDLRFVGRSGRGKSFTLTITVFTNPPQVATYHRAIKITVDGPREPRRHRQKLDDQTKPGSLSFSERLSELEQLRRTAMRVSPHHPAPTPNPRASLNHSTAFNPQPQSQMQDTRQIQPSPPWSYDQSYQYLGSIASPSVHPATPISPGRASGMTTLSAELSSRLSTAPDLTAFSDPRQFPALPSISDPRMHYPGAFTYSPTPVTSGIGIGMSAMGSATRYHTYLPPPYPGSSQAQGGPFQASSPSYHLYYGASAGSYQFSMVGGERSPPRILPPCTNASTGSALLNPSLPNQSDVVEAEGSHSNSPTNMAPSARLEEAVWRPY
Target sequence (Q13951 whole entry, looked up): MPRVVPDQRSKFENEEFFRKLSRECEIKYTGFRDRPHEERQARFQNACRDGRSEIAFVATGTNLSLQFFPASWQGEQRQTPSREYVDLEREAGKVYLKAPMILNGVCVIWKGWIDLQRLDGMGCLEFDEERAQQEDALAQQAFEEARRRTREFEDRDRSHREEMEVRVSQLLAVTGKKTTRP
Runt-CBFb FRET: inhibitors of RUNX1 Runt–CBFb binding, primary screen, biochemical, FRET, Cerulean-Runt, Venus-CBFb, uHTS; Runt-related transcription factor 1 (Homo sapiens) + Core-binding factor subunit beta …; Cerulean-Runt/Venus-CBFb FRET ratio 530/480, 1 h; inhibition, % at 20 µM; 220,000 tested, 0.46% active; AID 1496, 2009;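 active = inhibition over about 50% at 20 µM in the single-dose screen, limit read from the data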
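Buffer or medium: Tris pH 7.5 buffer with BSA. Assay system: Cerulean-labeled Runt domain protein. Amount: each fluorescent fusion protein 100 nM. Read-out basis: loss of energy transfer signal. Incubation: 1 h compound exposure, room temperature. Probe or stimulus: Venus-CBFb binding partner, 100 nM. Detection: FRET, excitation 422 nm, emission at 530 and 480 nm.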
PHOSPHO1 inh: PubChem AID 1565 | recombinant PHOSPHO1, absorbance phosphatase assay | 290,000 tested, 1.1% active | inhibition, % at 13.3 µM | Phosphoethanolamine/phosphocholine phosphatase (Homo sapiens), Q8TCT1; in the data active = inhibition above about 60%
Numbers stand for hits; . = inactive; ? = inconclusive; / = no result shown. A selection: hits, their analogues and other compounds. The true share with any hit is near 3.4%.

SMILES | HMGR II inh | RanGTP-Imp inh | Wee1 degr inh | Runt-SMMHC FRET | Runt-CBFb FRET | PHOSPHO1 inh
O=C(/C=C/Nc1ccc(Br)cc1F)c1ccco1 | 9.8 | . | . | . | . | .
Cc1c(O)ccc(C(=O)COc2ccc(F)cc2)c1O | . | . | 10 | . | . | .
Cc1ccc(C(=O)C2=C(O)C(=O)N(CCN3CCOCC3)C2c2ccccn2)o1 (stereo unspecified) | . | 22.8 | . | . | . | .
CC(=NCc1ccncc1)C1=C(O)c2ccccc2C1=O | . | / | . | . | . | 64
CN(C)CCCNC(=S)N(CCCO)Cc1cc2cc3c(cc2[nH]c1=O)OCO3 | / | . | / | / | / | .
C/C(=N\NC(=O)C1(C)CC1(Br)Br)c1cccc(NC(=O)c2ccc(C)o2)c1 (stereo unspecified) | / | . | / | / | / | .
O=C(Cn1c(-c2cscn2)nc2ccccc21)Nc1ccc2ccccc2c1 | . | ? | 11 | . | . | .
CN(C)c1ccc(/C=C/c2ccc3ccccc3n2)cc1 | / | . | . | . | . | .
COc1nc(N)nc(NC(=O)c2cccs2)c1N=O | / | . | / | / | / | /
CCCCc1ccc(NC(=O)CSc2nnc(C)c(=O)n2N)cc1 | / | . | / | / | / | 63
CCOc1ccc(NC(=O)CS(=O)CC(=O)N(CC(=O)NC(C)(C)C)C2CCCC2)cc1 (stereo unspecified) | / | . | / | / | / | .
CCOC(=O)C1CCN(S(=O)(=O)c2ccc3c(c2)NC(=O)C(C)C(=O)N3)CC1 (stereo unspecified) | / | . | / | / | / | .
S=c1[nH]nc(-c2ccc(Cl)cc2Cl)n1Cc1ccccc1 | . | . | . | . | . | 60.3
Cc1ccc(C)c(NC(=O)/C(C#N)=C/c2cn(CC(=O)NCc3ccco3)c3ccccc23)c1 | . | 98 | . | . | . | .
CCOc1ccc2ccccc2c1C(=O)NCC(c1ccc(N(C)C)cc1)N(C)C (stereo unspecified) | / | . | / | / | / | .
CCOc1cc(/C=N\NC(=O)OC(C)(C)C)ccc1OC(=O)c1ccco1 | 19 | . | . | . | . | .
COc1ccc(Cl)cc1NC(=O)C/C(C)=N/NC(=O)COc1ccc(C)cc1 | / | . | / | / | / | .
CCC(CO)(CO)N(CC(=O)Nc1ccc(OC)cc1)CC(=O)Nc1ccc(OC)cc1 | / | 28 | / | / | / | .
COCCNC(=S)NCc1ccc2[nH]c3c(c2c1)CCCC3 | . | 19 | . | . | . | .
O=C(CCNC(=O)N1CCn2c1nc1ccccc12)NCc1ccc(F)cc1 | / | . | / | / | / | .
CC(=O)N1N=C(c2cccs2)CC1c1cccs1 (stereo unspecified) | . | . | . | . | . | .
Cc1ccc(C(OCC(O)CNCc2ccc(F)cc2)c2ccccc2)cc1 (stereo unspecified) | / | . | / | / | / | .
COc1cc(/C=N\NC(=O)C(C)(C)O)ccc1OC/C=C/c1ccccc1 | / | . | / | / | / | .
CCOc1ccc(NC(=O)C2CCCCN2S(=O)(=O)c2ccccc2)cc1 (stereo unspecified) | . | . | . | . | . | 89
CCn1c(CC(=O)Nc2cccc(Cl)c2Cl)nnc1SCCOc1ccc(OC)cc1 | . | . | . | . | . | 71.5
SMILES | HMGR II inh | RanGTP-Imp inh | Wee1 degr inh | Runt-SMMHC FRET | Runt-CBFb FRET | PHOSPHO1 inh
O=C(CC(Sc1ccccc1)c1cccs1)c1ccco1 (stereo unspecified) | . | . | . | . | . | .
O=C(O)C1Nc2ccc(Br)cc2C2C=CCC12 (stereo unspecified) | / | . | / | / | / | /
c1ccc(Cc2nn3c(COc4ccccc4)nnc3s2)cc1 | . | . | . | . | . | 66
CC1CCc2nc3ccc(S(=O)(=O)N4CCC(C(=O)NCc5ccccc5Cl)CC4)cc3c(C(=O)O)c2C1 (stereo unspecified) | / | 22 | / | / | / | .
N#Cc1ccc(-c2ccc(OCC(O)Cn3nnc4ccccc43)cc2)cc1 (stereo unspecified) | . | / | . | . | / | .
COc1cccc(NC(=O)CN(C)C(=O)c2cc(S(=O)(=O)NCc3ccccc3)ccc2C)c1 | / | . | / | / | / | /
Cc1cccc(NC2=C(NCCO)C(=O)c3ccccc3C2=O)c1 | . | . | 9.3 | . | . | .
N#C/C(=C(/O)c1cccc(F)c1)c1nc2ccccc2s1 | / | . | 10 | . | . | .
